# Screens (PubChem)
# T cell HTS: modulates CD8 T cell binding to vesicles; 2C CD8+ T cell-vesicle binding, flow cytometry; active compounds read low; response (vesicle binding), % at 7 µM; hit rate 0.068% among 330,000;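 active = response, share of CD8 T cells binding vesicles, and their 90th percentile fluorescence all below set limits, cut at about 80% in these data, passing the limit was not always enough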;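 note: values below 100% mean blocked vesicle binding to the CD8+ T cells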
#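 Benchmarks: naked versus QL9-loaded vesicles / Assay system: purified 2C TCR transgenic mouse naive CD8+ T cells / Technique: high-throughput flow cytometry with anti-B7-1 and anti-CD8 staining / Timing: Cell–vesicle co-incubation 1.5 h at 37 °C, staining 20 min on ice / Read-out: percent CD8+ FL2 mean versus row control / Probe or stimulus: QL9-loaded Drosophila micro-vesicles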
# FXN GAA850 act: frataxin GAA850 promoter activation. HEK293 lucGAA850 FXN promoter luciferase reporter, 24 h; percent of 10 µM SAHA response. activation, % at 6 µM. hit rate 0.56% among 360,000;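 active = activation above the average of all compounds screened plus 3 SD, cutoff fixed separately per campaign, cut at about 7.5% in these data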;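 note: 0% = DMSO wells and 100% = 10 µM SAHA wells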
# NR2E3 ag-1: activates human photoreceptor nuclear receptor NR2E3; AID 2300; Q9Y5X4; hit rate 0.12% among 320,000; inhibition of corepressor binding, % at 4.78 µM; GST-NR2E3/biotin-RetCOR TR-FRET, 1536-well;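 active = percent inhibition above the cutoff of mean plus 3 SD of all tested compounds, set per screening campaign, cut at about 20% in these data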;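 note: 0% = DMSO wells and 100% = biotin wells as full block of FRET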
# Target sequence (Q9Y5X4 whole entry, looked up): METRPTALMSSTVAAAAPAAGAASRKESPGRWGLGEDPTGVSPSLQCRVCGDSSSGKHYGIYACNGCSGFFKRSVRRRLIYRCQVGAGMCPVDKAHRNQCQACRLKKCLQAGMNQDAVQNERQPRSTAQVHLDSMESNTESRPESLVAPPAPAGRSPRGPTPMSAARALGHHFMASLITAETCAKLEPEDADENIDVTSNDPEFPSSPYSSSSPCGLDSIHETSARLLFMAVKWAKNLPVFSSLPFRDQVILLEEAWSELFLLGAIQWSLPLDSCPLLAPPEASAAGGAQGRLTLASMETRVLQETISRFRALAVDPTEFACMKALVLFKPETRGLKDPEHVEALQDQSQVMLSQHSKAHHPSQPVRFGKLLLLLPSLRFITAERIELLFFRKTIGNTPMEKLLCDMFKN
#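 Material – GST-tagged NR2E3 plus biotinylated RetCOR corepressor · Quantity – NR2E3 fusion 1.35 nM · Times – 5 h incubation at 4 °C · Medium – pH 7.5 Tris-based buffer · Technique – TR-FRET, Eu(K)-anti-GST donor, streptavidin-D2 acceptor, ex 340, em 617/671 nm · Benchmarks – high control biotin, low control 0.6% DMSO · Format – 1536-well plates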
# NR2E3 ag-2: human photoreceptor-specific nuclear receptor agonism; Q9Y5X4; CHO-S Gal4-NCOR/VP16-NR2E3 two-hybrid, luciferase; inhibition of corepressor binding, % at 3.98 µM; hit rate 0.35% among 360,000; AID 602229;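 active = inhibition above the mean of all tested compounds plus 3 SD, cut at about 70% in these data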;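 note: 0% = DMSO with NR2E3 transfected cells and 100% = cells lacking NR2E3 construct; higher means lower luciferase signal from less NR2E3 corepressor binding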
# Myeloid diff MLP: promotes myeloid progenitor differentiation; hit rate 1% among 360,000; calls only at 10 µM; ER-HoxA9 myeloid progenitors, lysozyme-GFP differentiation, flow cytometry;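 active = normalized GFP-positive differentiation at or above the plate's own cutoff, the solvent-only control mean plus 3 SD; inconclusive = no clear call, values can overlap the other calls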;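 note: cells exposed to compound for four days before flow analysis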
# NR2E3 ag conf: confirmation of human NR2E3 agonists; AID 624378; CHO-S mammalian two-hybrid NR2E3-NCOR, luciferase luminescence; shares compounds with NR2E3 ag-2; inhibition, % at 3.98 µM; hit rate 51% among 2,300;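 active = average inhibition above a cutoff equal to the mean inhibition of all tested compounds plus one SD, cut at about 70% in these data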;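 note: 0% = DMSO in NR2E3 cells and 100% = DMSO in cells lacking NR2E3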
# GAL4-VP16 luc: GAL4-VP16 reporter inhibition in NR2E3 agonist counterscreen; shares compounds with NR2E3 ag-2; CHO-S GAL4-VP16 luciferase reporter, luminescence; inhibition, % at 3.98 µM; hit rate 29% among 2,300;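 active = mean inhibition above a cutoff equal to the average over all tested compounds plus one standard deviation, cut at about 70% in these data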;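 note: luciferase from a UAS reporter driven by GAL4-VP16 transactivation; 0% = DMSO with VP16-transfected cells and 100% = DMSO with cells lacking VP16; higher means less reporter light so more repression of VP16 activity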
# * hit, by the source's call; i = inactive; ? = inconclusive; . = no result given. A selection: hits, their analogues and other compounds. The true share with any hit is near 2%.
SMILES,T cell HTS,FXN GAA850 act,NR2E3 ag-1,NR2E3 ag-2,Myeloid diff MLP,NR2E3 ag conf,GAL4-VP16 luc
CC1Cc2nc(SCC(=O)Nc3ccc4c(c3)OCCO4)n(C)c(=O)c2S1 (configuration not stated),258.5,-4.7,3.2,-0.5,i,.,.
CCC(O)C1CCN(C(=O)c2cc(COc3ccc4ncccc4c3)on2)CC1 (configuration not stated),193.5,-5.3,2.5,77.9*,i,95.7*,85.3*
O=C(NC(=S)N1CCN(c2ccccc2)CC1)c1ccco1,388.4,0.9,.,0.9,i,.,.
COc1cc(CCC(=O)NCc2ccc3c(c2)OCO3)cc(OC)c1OC,424.2,0.0,2.4,-6.7,i,.,.
Cc1c(NC(=O)COC(=O)c2cccc(F)c2)c(=O)n(-c2ccccc2)n1C,.,1.7,.,-4.7,i,.,.
O=C(OC(c1ccccc1)c1nccc2ccccc12)c1ccccc1 (configuration not stated),.,-10.6,.,75.4*,i,71.1*,30.8
CCCCCc1ccc2cc(C#N)ccc2n1,.,.,.,-44.0,i,.,.
N#Cc1c(N)n(CCNC(=O)c2ccc(Cl)cc2)c2nc3ccccc3nc12,372.7,-0.7,2.9,16.6,i,.,.
O=C(NCc1cccnc1)/C(=C\c1ccc(-c2ccc(Br)cc2)o1)S(=O)(=O)c1ccccc1,99.8,-7.7,3.7,93.4*,.,43.2,11.0
CCN(CC)c1ccc(Nc2nc(N3CCOCC3)c3ccccc3n2)cc1,157.5,-3.1,1.5,72.5*,i,74.5*,69.0
COC(=O)C(NC(=O)c1ccccc1C)(Nc1ncc(S(=O)(=O)c2ccc([N+](=O)[O-])cc2)s1)C(F)(F)F (configuration not stated),155.0,-0.1,3.3,-19.5,i,.,.
COc1ccc(OC)c2c1C(=O)C(Cl)=C(Cl)C2=O,254.9,-10.3,-15.7,102.3*,?,99.3*,68.2
CC(=O)NC(C)(c1ccccc1)c1nc(-c2cc(F)cc(F)c2)cs1 (configuration not stated),.,2.2,.,-14.0,i,.,.
COCCCn1c(SCC(=O)OC2CCCCC2)nnc1-c1ccco1,521.3,-1.9,-0.8,-2.6,i,.,.
CC(CNC(=O)c1cc(COc2ccc3ncccc3c2)on1)c1ccccc1 (configuration not stated),494.1,0.4,0.3,105.0*,i,95.9*,80.1*
Cc1[nH]c2ccccc2c1C(=O)CSC(=S)N1CCCCC1,255.4,4.7,3.8,-113.0,i,.,.
CC(=O)c1ccc(Oc2ccc(C(C)=O)cc2)cc1,231.7,3.1,1.2,-72.3,i,.,.
O=C(NCc1cccnc1)c1cc(C2CCCN(S(=O)(=O)c3cccs3)C2)on1 (configuration not stated),.,0.2,.,-10.9,i,.,.
Cc1nc2ccc(NS(=O)(=O)c3ccc(F)c(F)c3)cc2s1,322.9,1.8,2.9,64.7,i,59.1,45.7
CCc1cc(-c2nnn(CCC3COCCO3)c2CC)ccc1-c1cn(Cc2ccccc2)nn1 (configuration not stated),.,-0.1,.,75.8*,i,75.6*,66.4
Cc1ccc(S(=O)(=O)N(C)CC(=O)O/N=C(\N)c2cccc(Br)c2)cc1,237.1,2.8,-2.7,12.7,i,.,.
O=C(O)CCSc1nnc(-c2ccc3c(c2)OCO3)o1,369.0,-8.3,1.9,52.8,i,30.2,39.8
O=C(NCCCSc1ccccc1)c1cc(Br)ccc1O,254.1,1.0,.,87.4*,i,99.3*,90.2*
COc1cc(OC)cc(-c2noc(-c3csc([C@@H]4O[C@H](CO)[C@H](O)[C@H](O)[C@H]4O)n3)n2)c1,.,1.5,.,4.5,i,.,.
COc1ccc2[nH]c3c(c2c1)CCN1C(=O)C(CC(=O)NCCC2=CCCCC2)C[C@H](C(=O)N2CCCCC2)[C@@]31C (some centres not stated),.,0.2,.,-14.5,i,.,.
SMILES,T cell HTS,FXN GAA850 act,NR2E3 ag-1,NR2E3 ag-2,Myeloid diff MLP,NR2E3 ag conf,GAL4-VP16 luc
CCc1nc2ccc(C(=O)NC3CCN(Cc4ccccc4)CC3)cn2c1N(C)Cc1cc2ccccc2s1,.,-1.7,.,-4.9,i,.,.
Cc1cc(C)c(S(=O)(=O)N2CCN(S(=O)(=O)N3CCOCC3)CC2)c(C)c1,272.5,1.2,2.2,-19.8,i,.,.
COc1ccc(-c2cnc3c(NC(C)=O)cc(-c4ccc(S(C)(=O)=O)cc4)cn23)cc1OC,.,-3.5,.,-44.6,?,.,.
Fc1ccc(NC(=S)NNc2ncc(C(F)(F)F)cc2Cl)c(F)c1,178.3,-12.2,3.9,79.8*,i,67.5,56.8
COC(=O)c1ccc2nc(-c3ccc(C)cc3)c(Cc3cccc(Cl)c3)n2c1,.,.,.,-26.9,i,.,.
S=C(Nc1ccccc1)Nc1ccc(OCc2ccc(Cl)cc2Cl)cc1,419.3,-17.8,3.0,75.1*,i,65.5,61.4
CCOc1ccc2nc(SCC(=O)N3CCCCCC3)c(C#N)cc2c1,472.9,-0.4,-1.5,-1.6,i,.,.
Cc1ccc(S(=O)(=O)NCCC2=CCCCC2)cc1C(N)=O,260.1,-1.8,-0.9,75.0*,i,83.8*,62.0
O=c1[nH]nnc2c1ncn2C1OC(CO)C(O)C1O (configuration not stated),.,.,.,68.0,?,59.4,50.3
Nc1cc(S(=O)(=O)Nc2cc(Cl)ccc2Cl)ccc1N1CCOCC1,386.4,0.6,-2.5,52.8,i,38.2,47.0
Cc1ccc(Cl)cc1N1CCN(C(=O)C2CCN(S(=O)(=O)c3cccnc3)CC2)CC1,156.5,1.7,-0.4,52.0,i,53.0,39.7
O=C(Nc1ccc(N2CCOCC2)cc1N1CCOCC1)c1ncoc1-c1cccc(F)c1,170.0,2.6,1.8,-21.2,i,.,.
CN(C)c1ccc(/C=C/c2ccc3c4ccccc4ccc3[n+]2-c2ccccc2)cc1,.,-14.1,.,100.7*,.,99.0*,89.8*
COc1ccc(S(=O)(=O)Nc2cc(C)on2)cc1,458.3,0.2,-0.3,3.3,i,.,.
Cc1cc(-c2n[nH]c(=S)n2/N=C/C(Cl)=C/c2ccccc2)n[nH]1,361.3,6.5,-3.3,-1.4,i,.,.
Cn1nnnc1Sc1ncnc2scc(-c3cccc(Br)c3)c12,158.2,-9.9,.,50.7,.,26.2,45.6
C=CCOC(=O)C(C#N)c1nc2ccccc2nc1N1CCN(c2ccccc2OC)CC1 (configuration not stated),260.5,0.4,-0.8,-13.3,i,.,.
NC(c1csc(Nc2ccc(C(F)(F)F)cn2)n1)C1CCCCC1 (configuration not stated),.,-2.5,.,3.6,i,.,.
